Measured values from different studies.
Lines come from different studies, so protocols differ.
Target: Calcium/calmodulin-dependent protein kinase type II subunit beta (CAMK2B, Homo sapiens, UniProt Q13554)

| SMILES | test | conditions | measurement | result |
| --- | --- | --- | --- | --- |
| Cc1nc(Cc2cccc(C(F)(F)F)c2)sc1-c1ccc(C(N)=O)nc1 | cell-free assay, competition with immobilised ligand | 1 µM | remaining binding | 100% |
| Cc1ccc(Nc2nccc(N(C)c3ccc4c(C)n(C)nc4c3)n2)cc1S(N)(=O)=O | enzyme activity, inhibitor | 10 µM | inhibition | 29% |
| CCC(=O)N[C@@H]1CC[C@H](C(=O)N(C)c2ccc(-c3nc4ccccc4o3)cc2)C1 | cell-free assay, competition with immobilised ligand | 1 µM | remaining binding | 100% |
| COc1cc(Nc2c(C#N)cnc3cc(OCCCN4CCN(C)CC4)c(OC)cc23)c(Cl)cc1Cl | cell-free assay | 0.5 µM | remaining signal | 86.2% |
| CCCCN(CCCC)C(=O)CN1C[C@@H](c2cc(OC)c3c(c2)OCO3)[C@H](C(=O)O)[C@H]1CC(C)(C)CCC | cell-free assay, competition with immobilised ligand | 1 µM | remaining binding | 100% |
| Oc1ccc(-c2nc(-c3ccncc3)c(-c3ccc(F)cc3)[nH]2)cc1 | cell-free assay | 0.5 µM | remaining signal | 96.4% |
| O=C(O)[C@H]1[C@H](Cn2nnc3ccccc3c2=O)CC[C@@H]1C(=O)c1ccc(OCCC2CCOCC2)cc1 | cell-free assay, competition with immobilised ligand | 1 µM | remaining binding | 100% |
| CNC(=O)c1cc(Oc2ccc(NC(=O)Nc3ccc(Cl)c(C(F)(F)F)c3)cc2)ccn1 | enzyme activity, inhibitor | 0.3 µM | inhibition | 27% |
| COc1ccc(COc2ccc(Cc3cnc(N)nc3N)cc2OC)cc1 | cell-free assay | 0.5 µM | remaining signal | 100% |
| CC(C)(C)c1nc2c(s1)c1nc(N)ncc1c1ccc(NS(=O)(=O)c3c(F)cccc3F)c(F)c12 | enzyme activity, inhibitor, radiometric | 1 µM | remaining activity | 83% |
| Cc1noc([C@H]2C[C@@H](c3ccc(C(F)(F)F)cc3)CN(C(=O)N3CCS(=O)(=O)C3)C2)n1 | cell-free assay, competition with immobilised ligand | 1 µM | remaining binding | 100% |
| Cc1ccc(C(=O)Nc2ccc(CN3CCN(C)CC3)c(C(F)(F)F)c2)cc1C#Cc1cnc2cccnn12 | enzyme activity, inhibitor | 23.5 nM | remaining activity | 97% |
| COc1cccc2c(NCc3ccccc3)nc(-n3c(N)nc4ccccc43)nc12 | target engagement in cells, inhibitor, chemoproteomics | 20 mM | inhibition | -1.1% |
| CC(C)(O)[C@H]1CC[C@H](Nc2ccc3ncc(-c4cccc(C(F)(F)F)c4)n3n2)CC1 | enzyme activity, inhibitor | 1 µM | remaining activity | 96.9% |
| CS(=O)(=O)N1CCCC(NC(=O)[C@H](CCC2CCCCC2)NC(=O)c2ccc(CNc3ncnc4c3nnn4-c3ccccc3)cc2)C1 (stereo partly drawn) | cell-free assay, competition with immobilised ligand | 0.1 µM | remaining binding | 100% |
| Cc1cc(NC(=O)c2cccc3cc(-c4cccc5[nH]nc(N)c45)ccc23)ccc1F | enzyme activity, inhibitor | 0.1 µM | activity vs control | 94% |
| COc1cc2ncnc(Nc3ccc(Oc4ccccc4)cc3C)c2cc1OC | enzyme activity, inhibitor | 1 µM | inhibition | 8% |
| COc1cc(Cl)c(C(=O)N[C@@H](CN[C@H]2CC[C@@H](N)CC2)Cc2ccc(C#N)cc2)cc1-c1ccc(CN[C@H](C)c2ccc(C)cc2)o1 | enzyme activity, inhibitor | 1 µM | remaining activity | 94% |
| Cc1cnc(NC2CCOCC2)nc1-n1cnc(C(=O)NC(CN)c2cc(F)cc(Cl)c2)c1 (stereo not drawn) | enzyme activity, inhibitor, radiometric | 1 µM | remaining activity | 87% |
| Cc1ccc(C(=O)NCc2ccsc2)cc1C#Cc1cn(C(C)C)c2ncnc(N)c12 | enzyme activity, inhibitor | 1 µM | activity vs control | 95% |
| CO[C@@H](C)c1c(Nc2ccc([C@H](N(C)C(=O)C3CCS(=O)(=O)CC3)C(F)(F)F)cc2)cnc2cc(Cl)nn12 | cell-free assay, competition with immobilised ligand | 1 µM | remaining binding | 94% |
| N#CCCc1ccc2c(c1)-c1[nH]c3ccc([N+](=O)[O-])cc3c1CC(=O)N2 | cell-free assay | 0.5 µM | remaining signal | 99.3% |
| O=C(NCc1ncc(C(F)(F)F)cc1Cl)c1ccc2c(c1)C1(CCS(=O)(=O)CC1)[C@@H](C1CC1)N2S(=O)(=O)c1ccc(F)cc1 | cell-free assay, competition with immobilised ligand | 1 µM | remaining binding | 92% |
| CCN(CC)CCNC(=O)c1c(C)[nH]c(/C=C2\C(=O)Nc3ccc(F)cc32)c1C | enzyme activity, inhibitor | 0.3 µM | inhibition | 57% |
| C[S+]([O-])c1ccc(-c2nc(-c3ccncc3)c(-c3ccc(F)cc3)[nH]2)cc1 (stereo not drawn) | cell-free assay | 0.5 µM | remaining signal | 97.6% |
| c1ccc(CNc2nc(N3CCOc4ccccc43)nc3c2CCCC3)cc1 | target engagement in cells, inhibitor, chemoproteomics | 20 mM | inhibition | 12.7% |
| CCCS(=O)(=O)Nc1ccc(F)c(C(=O)c2c[nH]c3ncc(-c4ccc(Cl)cc4)cc23)c1F | enzyme activity, inhibitor | 1 µM | inhibition | < 10% |
| CCCOc1ccc(OC)c(F)c1C(=O)c1ccc(C(=O)N[C@@H]2CNC[C@H]2NC(=O)c2ccc3[nH]ncc3c2)cc1 | enzyme activity, inhibitor | 10 µM | remaining activity | 53% |
| Clc1ccc(Nc2nnc(Cc3ccncc3)c3ccccc23)cc1 | cell-free assay | 0.5 µM | remaining signal | 109% |
| O=C(Nc1cnn(-c2csc(C(=O)NC3COC3)c2)c1)Nc1c(F)cccc1Cl | enzyme activity, inhibitor | 5 µM | remaining activity | 99.1% |
